High-throughput results: PubChem, several laboratories
M1 antagonist = antagonists of rat M1 muscarinic receptor. hit rate 3.4% among 64,000. CHO-M1 cells, Fluo-4 calcium, ACh EC80 antagonist mode; stronger effect = lower value. B-score at 10 µM. AID 628;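 active = calcium fluorescence response, raw or row-and-column corrected B-score, differing from the plate sample mean either way at a set confidence level, mostly lower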
Target sequence (P08482 whole entry, looked up): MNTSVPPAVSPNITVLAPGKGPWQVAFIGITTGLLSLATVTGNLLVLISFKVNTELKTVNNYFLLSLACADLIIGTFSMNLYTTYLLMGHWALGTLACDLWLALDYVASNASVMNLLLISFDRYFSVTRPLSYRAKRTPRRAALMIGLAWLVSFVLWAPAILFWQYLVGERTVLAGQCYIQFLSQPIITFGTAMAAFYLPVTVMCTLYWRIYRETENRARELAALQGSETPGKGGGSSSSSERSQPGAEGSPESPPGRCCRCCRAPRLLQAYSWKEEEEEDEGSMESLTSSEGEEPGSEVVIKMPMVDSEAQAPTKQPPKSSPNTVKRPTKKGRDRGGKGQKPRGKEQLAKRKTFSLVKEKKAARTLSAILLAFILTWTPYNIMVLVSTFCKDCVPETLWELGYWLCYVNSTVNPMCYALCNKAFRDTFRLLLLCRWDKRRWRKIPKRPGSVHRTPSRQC
M1 agonist = agonists of M1 muscarinic receptor; CHO-M1 cells, Fluo-4 calcium fluorescence, agonist mode; stronger effect = higher value; B-score at 10 µM; hit rate 3% among 64,000; AID 626;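 active = fluorescence rise, raw or as B-score row- and column-corrected plate score, outside the 99.7% band of its plate's samples, either direction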
HEK293 NFkB inh = inhibitors of the PMA/ionomycin-induced NF-kB reporter in HEK293 cells | HEK-293 NF-kB luciferase reporter, luminescence | inhibition, % at 3 µM | hit rate 0.21% among 62,000 | AID 465;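 active = inhibition above the mean of all tested compounds plus 3 SD, cut at about 40% in these data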;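 note: 0% = stimulated DMSO wells and 100% = 10 µM reference inhibitor 5653914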
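Timing: 1 h pretreatment, 16 h stimulation, 37 °C; system: HEK-293 cells with stable firefly luciferase reporter driven by four HIV NF-kB elements; doses: 3 µM once, 0.30% DMSO; measured by: luciferase luminescence; control set: DMSO and 10 µM reference inhibitor; repeats: single test; reagent: PMA plus ionomycin mix as NF-kB-activating stimulus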
Jurkat viability = cytotoxic compounds reducing Jurkat cell viability; inhibition, % at 4 µM; Jurkat E6.1 viability, ATP luminescence, 48 h; AID 463; hit rate 1.2% among 56,000;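 active = inhibition above the mean inhibition of all tested compounds plus 3 SD, cut at about 28% in these data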
D1 mod = allosteric modulators of human D1 dopamine receptor; P21728; HEK293 D1, CRE-luciferase, dopamine EC30 potentiation; actives deviate in either direction; B-score at 10 µM; hit rate 5.9% among 58,000; AID 641;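 active = luminescence count or its row- and column-corrected plate score outside the 99.7% band of the plate's sample wells, on either side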
DAT uptake mod = human DAT dopamine uptake with cocaine, either direction | B-score at 10 µM | Q01959 | hit rate 1.3% among 110,000 | LLC-PK1 hDAT cells, [14C]-dopamine uptake with cocaine IC80; actives deviate in either direction | AID 449768;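 active = Z score or B-score, a plate-position-corrected score, falls beyond the plate's 99.7% confidence bounds, in either direction; inactive = both scores lie inside the 99.7% bounds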;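 note: scored against the spread of the other compound wells on the same plate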
D1 mod confirm = D1 receptor (human) allosteric modulation, confirmed; shares compounds with D1 mod; HEK293 D1 CRE-luciferase, dopamine EC30 potentiation; stronger effect = higher value; luminescence at 10 µM; hit rate 88% among 2,200; AID 642;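 active = luminescence in either of two replicates above the same-plate mean plus 3 SD of the low-dose dopamine control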
D1 no dopamine = secondary test of D1 modulators: activity without dopamine; luminescence at 10 µM; hit rate 0.8% among 1,900; shares compounds with D1 mod; HEK293 D1 CRE-luciferase, luminescence, no dopamine; stronger effect = higher value; in the data active = luminescence above about 3900
Isoprot counter = counter-screen for D1 modulators: isoproterenol response in HEK293 cells | shares compounds with D1 mod | HEK293 D1 CRE-luciferase, isoproterenol EC30 counter-screen | calls only at 10 µM | hit rate 63% among 2,200;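 active = luminescence in either replicate above plate mean of wells with a partly effective reference agonist dose plus 3 SD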;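 note: isoproterenol raises cAMP through native beta-adrenoceptor Gs so signal bypasses D1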
Active calls of the source: *; i = inactive; . = no result shown; + = active, no number. A selection: hits, their analogues and other compounds. The true share with any hit is near 7.6%.

SMILES | M1 antagonist | M1 agonist | HEK293 NFkB inh | Jurkat viability | D1 mod | DAT uptake mod | D1 mod confirm | D1 no dopamine | Isoprot counter
Cn1nc(OC(=O)Nc2cccc(Cl)c2)cc1C(F)(F)F | . | . | . | . | . | -0.084 | . | . | .
CCCCn1c(=NC(=O)c2ccco2)c(C(=O)OCC)cc2c(=O)n3ccccc3nc21 | -1.1 | -0.029 | 17 | . | 5.6* | 0.85 | 9240* | 1496 | i
CCc1nc(NCC2CCCO2)c2oc3ccccc3c2n1 (stereo not drawn) | -0.093 | -0.31 | 4 | -1 | 6* | 0.47 | 12724* | . | +
Cc1c(NC(=O)CSc2nnnn2C)c(=O)n(-c2ccccc2)n1C | . | . | . | . | . | 0.052 | . | . | .
COc1ccccc1CNC(=O)C1CCN(Cc2nc(-c3cccc(Cl)c3)oc2C)CC1 | -0.42 | -0.48 | 22 | 2 | -0.35 | 1.4 | . | . | .
CCOC(=O)c1ccc(Oc2nc(NC)nc(SC)n2)cc1 | 0.23 | -0.48 | 9 | 8 | 8* | 0.46 | 17796* | 1848 | i
CC1CCCCN1C(=O)CSc1nc2ccccc2n1CC(=O)N1CCc2ccccc21 (stereo not drawn) | -0.13 | -0.61 | 19 | -6 | . | 0.31 | . | . | .
N#CCC(CNc1ncc(C(F)(F)F)cc1Cl)OC(=O)c1c(F)cccc1F (stereo not drawn) | . | . | . | . | . | 0.68 | . | . | .
Cc1onc(-c2ccccc2Cl)c1C(=O)N1CCc2ccccc2C1 | . | . | . | . | . | -0.11 | . | . | .
COc1cc(-c2nc(S(=O)(=O)c3ccccc3)c(N3CCOCC3)o2)cc(OC)c1OC | -0.91 | -0.12 | 20 | . | 5.1* | -0.21 | 11504* | 1656 | +
O=C1NCC(CN(c2ccccc2)c2ccccc2)O1 (stereo not drawn) | 0.033 | -0.46 | 19 | 11 | 2.9* | -0.045 | 9384* | 1528 | +
COc1ccc(-c2nnc(COc3ccc4ccccc4c3)o2)cc1OC | 0.7 | -0.53 | . | . | 4.9* | 2.9* | 20456* | 1420 | +
CCOc1cc(/C=N/n2cnnc2)ccc1OC(=O)c1cccc([N+](=O)[O-])c1 | . | . | . | . | . | -0.82 | . | . | .
CCOc1ccc(C2CC(c3cccc(C)c3)n3nc(N)nc3N2)cc1 (stereo not drawn) | -0.99 | 0.23 | 13 | -8 | 5* | 0.72 | 10456* | . | +
COC(=O)c1sccc1NC(=O)c1ccc(Br)s1 | . | . | . | . | . | -1.3 | . | . | .
c1csc(-c2nc3nc4ccccc4nc3n2Cc2ccc3c(c2)OCO3)c1 | 0.29 | -0.3 | 10 | 3 | 8.9* | 1.4 | 10488* | 1716 | +
CCOC(=O)c1c(NC(N)=O)sc(C)c1C | 1.1 | 0.019 | 19 | -3 | 6.7* | -0.46 | 11700* | 1768 | +
CCOC(=O)Cn1nc(Cc2ccccc2)c2ccccc2c1=O | . | . | . | . | . | -0.25 | . | . | .
COc1ccc(NC(=O)c2nc[nH]c2C(=O)N[C@@H](C)C(=O)OC(C)(C)C)cc1 | . | . | . | . | . | 2.4 | . | . | .
COc1cc(-c2nn3c(-c4ccccc4)nnc3s2)cc(OC)c1OC | 0.84 | 1.2 | 3 | 0 | 3.3* | 2.7* | 14804* | 1764 | +
CCOc1ccc(N/C(SC)=C(/C#N)C(N)=O)cc1 | 0.19 | -0.0045 | 17 | . | 5* | -0.4 | 6796* | 1504 | i
CCOc1ccccc1-c1nc(SCC(=O)O)n[nH]1 | 0.75 | 0.017 | -5 | -2 | 3.8* | 0.012 | 5488 | 1396 | i
